According to ChEMBL document CHEMBL1136866, “Synthesis, antiplatelet and in silico evaluations of novel N-substituted-phenylamino-5-methyl-1H-1,2,3-triazole-4-carbohydrazides” (Bioorg Med Chem, 2009):
≈ marks a conversion by molar mass, not a printed value. Calls of active or inactive are those of the source. The rule behind the calls is not given here.

Tests used:
Type in all cases: functional
[1] = Antiplatelet activity in human citreated platelet rich plasma assessed as inhibition of arachidonic acid-induced platelet aggregation at 100 ug/ml preincubated before arachidonic acid challenge
Method in brief: (§1)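 Human PRP from whole blood spun 120g, 5 min, room temperature; platelet count set to 3.0 × 10^5/μL with homologous platelet-poor plasma (1500g, 5 min). PRP preincubated 2 min at 37 °C with compound at 100 μg ml−1 or DMSO solvent (final 1%), then agonist added (ADP, adrenaline or arachidonic acid). Read-out: % inhibition of aggregation, measured within 3 h of blood sampling.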

[2] = Antiplatelet activity in human citreated platelet rich plasma assessed as inhibition of arachidonic acid-induced platelet aggregation preincubated before arachidonic acid challenge
Method in brief: (§2)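 Human PRP prepared by whole-blood centrifugation (120g, 5 min, room temperature) and adjusted to 3.0 × 10^5 platelets/μL using homologous platelet-poor plasma (1500g, 5 min). Compound at 1–500 μg ml−1, or DMSO (final 1%), preincubated with PRP 2 min at 37 °C before agonist (ADP, adrenaline or arachidonic acid). IC50 in μg ml−1 from aggregation inhibition, assayed within 3 h of sampling.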

[3] = Antiplatelet activity in human citreated platelet rich plasma assessed as inhibition of adenosine diphosphate-induced platelet aggregation preincubated before adenosine diphosphate challenge; method in brief: as §2
[4] = Antiplatelet activity in human citreated platelet rich plasma assessed as inhibition of adrenaline-induced platelet aggregation preincubated before adrenaline challenge; method in brief: as §2
Platelet = experiment: Antiplatelet activity in human citreated platelet rich plasma assessed as inhibition of adrenaline-induced platelet aggregation at 100 ug/ml preincubated before adrenaline challenge; method in brief: as §1
[5] = Antiplatelet activity in human citreated platelet rich plasma assessed as inhibition of adenosine diphosphate-induced platelet aggregation at 100 ug/ml preincubated before adenosine diphosphate challenge; method in brief: as §1

| IC50 [2] [µg/mL] | IC50 [3] [µg/mL] | IC50 [4] [µg/mL] | Structure (SMILES) | inhibition at 100 µg/mL [1] [%] | inhibition (Platelet) | inhibition at 100 µg/mL [5] [%] |
| --- | --- | --- | --- | --- | --- | --- |
| 32.5 (≈ 180 µM) | 21.5 (≈ 119 µM) | 11.7 (≈ 64.9 µM) | CC(=O)Oc1ccccc1C(=O)O [ASPIRIN] | – | – | – |
| 112 (≈ 359 µM) | 338 (≈ 1090 µM) | 20.1 (≈ 64.8 µM) | Cc1c(C(=O)N/N=C/c2ccco2)nnn1Nc1ccccc1 | – | Active | – |
| 9.1 (≈ 22.5 µM) | 317 (≈ 782 µM) | 13.4 (≈ 33.1 µM) | Cc1c(C(=O)N/N=C/c2ccc(Br)s2)nnn1Nc1ccccc1 | ≥ 50 | Active | – |
| 8.8 (≈ 27.4 µM) | 278 (≈ 864 µM) | 161 (≈ 501 µM) | Cc1c(C(=O)N/N=C/c2ccncc2)nnn1Nc1ccccc1 | ≥ 50 | – | – |
| 169 (≈ 476 µM) | 11.6 (≈ 32.6 µM) | 8.9 (≈ 25 µM) | Cc1c(C(=O)N/N=C/c2ccc([N+](=O)[O-])o2)nnn1Nc1ccccc1 | – | Active | > 50 |

More lines, now with the values behind:

| Structure (SMILES) | IC50 [2] [µg/mL] | IC50 [3] [µg/mL] | IC50 [4] [µg/mL] | inhibition at 100 µg/mL [1] [%] | inhibition (Platelet) | inhibition at 100 µg/mL [5] [%] |
| --- | --- | --- | --- | --- | --- | --- |
| Cc1c(C(=O)N/N=C/c2ccncc2)nnn1Nc1ccc(Cl)cc1 | 33.1 (≈ 93 µM) | 169 (≈ 474 µM) | 145 (≈ 406 µM) | ≥ 50 | – | – |
| Cc1c(C(=O)N/N=C/c2ccc(Br)s2)nnn1Nc1ccc(Cl)cc1 | 9.1 (≈ 20.7 µM) | 332 (≈ 756 µM) | 144 (≈ 328 µM) | ≥ 50 | – | – |
| Cc1c(C(=O)N/N=C/c2ccccc2)nnn1Nc1ccccc1 | 230 (≈ 718 µM) | 19 (≈ 59.4 µM) | 9.6 (≈ 30 µM) | – | Active | > 50 |
| Cc1c(C(=O)N/N=C/c2ccco2)nnn1Nc1ccc(Cl)cc1 | 8.9 (≈ 25.8 µM) | 261 (≈ 757 µM) | 7.8 (≈ 22.6 µM) | ≥ 50 | Active | – |
| Cc1c(C(=O)N/N=C/c2ccc([N+](=O)[O-])o2)nnn1Nc1ccc(Cl)cc1 | 35.5 (≈ 91.1 µM) | 136 (≈ 350 µM) | 147 (≈ 377 µM) | ≥ 50 | – | – |
| Cc1c(C(=O)N/N=C/c2ccccc2)nnn1Nc1ccc(Cl)cc1 | 32.2 (≈ 90.8 µM) | 180 (≈ 508 µM) | 28.9 (≈ 81.5 µM) | ≥ 50 | Active | – |
